According to ChEMBL document CHEMBL1138089, “Cell permeation of a Trypanosoma brucei aldolase inhibitor: evaluation of different enzyme-labile phosphate protecting groups” (Bioorg Med Chem Lett, 2006):
pIC50: −log10 of the molar value.

system: Plasmodium falciparum; experiment: Inhibitory activity against Plasmodium falciparum; type: functional, organism-based

Q: `CC(C)(C)C(=O)SCCOP(=O)(OCCSC(=O)C(C)(C)C)Oc1ccc(O)c(C=O)c1` was tested. Which pIC50 did it give?
A: 4.92

Q: With `CC(=O)OCCSSCCOP(=O)(OCCSSCCOC(C)=O)Oc1ccc(O)c(C=O)c1` as the compound, how does the pIC50 read?
A: < 4.30

Q: How did the pIC50 turn out when `O=Cc1cc(OP(=O)(O)O)ccc1O` was run?
A: < 4.30

Q: `CC(C)(C)C(=O)OCOP(=O)(OCOC(=O)C(C)(C)C)Oc1ccc(O)c(C=O)c1` was tested. Which pIC50 did it give?
A: < 4.30

Q: With `CC(=O)Oc1ccccc1CCC(=O)OCOP(=O)(OCOC(=O)CCc1ccccc1OC(C)=O)Oc1ccc(O)c(C=O)c1` as the compound, how does the pIC50 read?
A: < 4.30

system: Trypanosoma cruzi; experiment: Inhibitory activity against Trypanosoma cruzi; type: functional, organism-based
Procedure, shortened: (§1)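 Parasites grown inside host macrophages in serum-containing medium, so compounds must cross the macrophage and parasite membranes; tested in vitro.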

Q: How did the pIC50 turn out when `CC(C)(C)C(=O)SCCOP(=O)(OCCSC(=O)C(C)(C)C)Oc1ccc(O)c(C=O)c1` was run?
A: 4.82

Q: How did the pIC50 turn out when `CC(=O)OCCSSCCOP(=O)(OCCSSCCOC(C)=O)Oc1ccc(O)c(C=O)c1` was run?
A: < 4.30

Q: `O=Cc1cc(OP(=O)(O)O)ccc1O` was tested. Which pIC50 did it give?
A: < 4.30

Q: How did the pIC50 turn out when `CC(C)(C)C(=O)OCOP(=O)(OCOC(=O)C(C)(C)C)Oc1ccc(O)c(C=O)c1` was run?
A: < 4.30

Q: `CC(=O)Oc1ccccc1CCC(=O)OCOP(=O)(OCOC(=O)CCc1ccccc1OC(C)=O)Oc1ccc(O)c(C=O)c1` was tested. Which pIC50 did it give?
A: < 4.30

system: Leishmania infantum; experiment: Inhibitory activity against Leishmania […]; type: functional, organism-based; procedure, shortened: as §1

Q: With `CC(C)(C)C(=O)SCCOP(=O)(OCCSC(=O)C(C)(C)C)Oc1ccc(O)c(C=O)c1` as the compound, how does the pIC50 read?
A: 4.60

Q: How did the pIC50 turn out when `CC(=O)OCCSSCCOP(=O)(OCCSSCCOC(C)=O)Oc1ccc(O)c(C=O)c1` was run?
A: < 4.30

Q: How did the pIC50 turn out when `O=Cc1cc(OP(=O)(O)O)ccc1O` was run?
A: < 4.30

Q: `CC(C)(C)C(=O)OCOP(=O)(OCOC(=O)C(C)(C)C)Oc1ccc(O)c(C=O)c1` was tested. Which pIC50 did it give?
A: < 4.30

Q: `CC(=O)Oc1ccccc1CCC(=O)OCOP(=O)(OCOC(=O)CCc1ccccc1OC(C)=O)Oc1ccc(O)c(C=O)c1` was tested. Which pIC50 did it give?
A: < 4.30

system: MRC5; experiment: Cytotoxicity against human MRC5 cells; type: functional, cell-based

Q: How did the pIC50 turn out when `CC(C)(C)C(=O)SCCOP(=O)(OCCSC(=O)C(C)(C)C)Oc1ccc(O)c(C=O)c1` was run?
A: 5.22

Q: How did the pIC50 turn out when `CC(=O)OCCSSCCOP(=O)(OCCSSCCOC(C)=O)Oc1ccc(O)c(C=O)c1` was run?
A: < 4.30

Q: With `O=Cc1cc(OP(=O)(O)O)ccc1O` as the compound, how does the pIC50 read?
A: < 4.30

Q: `CC(C)(C)C(=O)OCOP(=O)(OCOC(=O)C(C)(C)C)Oc1ccc(O)c(C=O)c1` was tested. Which pIC50 did it give?
A: < 4.30

Q: How did the pIC50 turn out when `CC(=O)Oc1ccccc1CCC(=O)OCOP(=O)(OCOC(=O)CCc1ccccc1OC(C)=O)Oc1ccc(O)c(C=O)c1` was run?
A: < 4.30

system: Trypanosoma brucei; experiment: Inhibitory activity against Trypanosoma brucei; type: functional, organism-based
Procedure, shortened: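 Parasites cultured free in serum-containing medium without macrophages; prodrugs tested in vitro against the cultures.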

Q: `CC(C)(C)C(=O)SCCOP(=O)(OCCSC(=O)C(C)(C)C)Oc1ccc(O)c(C=O)c1` was tested. Which pIC50 did it give?
A: 4.80

Q: How did the pIC50 turn out when `CC(=O)OCCSSCCOP(=O)(OCCSSCCOC(C)=O)Oc1ccc(O)c(C=O)c1` was run?
A: < 4.30

Q: How did the pIC50 turn out when `O=Cc1cc(OP(=O)(O)O)ccc1O` was run?
A: < 4.30

Q: How did the pIC50 turn out when `CC(C)(C)C(=O)OCOP(=O)(OCOC(=O)C(C)(C)C)Oc1ccc(O)c(C=O)c1` was run?
A: 4.70

Q: How did the pIC50 turn out when `CC(=O)Oc1ccccc1CCC(=O)OCOP(=O)(OCOC(=O)CCc1ccccc1OC(C)=O)Oc1ccc(O)c(C=O)c1` was run?
A: < 4.30
